The values below come from ChEMBL document CHEMBL1921785, “Exploration of in vitro time point quantitative evaluation of newly synthesized benzimidazole and benzothiazole derivatives as potential antibacterial agents” (2011).

What all share (format): functional
The subject of assay [1] is Shigella dysenteriae. As to the kind of experiment: Antibacterial activity against Shigella dysenteriae assessed as zone of growth inhibition at 0.2 mg/ml after 18 to 24 hrs by Kirby-Bauer agar diffusion method. The note with it: read-out: DIZ. A general note: Agar diffusion results depend on both activity and mobility in agar.
Assay [2] deals with Bacillus cereus. As to the kind of experiment: Antibacterial activity against Bacillus cereus MTCC 430 assessed as zone of growth inhibition at 0.2 mg/ml after 18 to 24 hrs by Kirby-Bauer agar diffusion method. The conditions noted are these: read-out: DIZ. An outline of the steps:
(§1)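 Kirby-Bauer disc diffusion on Mueller-Hinton agar, following CLSI 2007 guidelines, with ciprofloxacin as reference drug. Read-out is the diameter of the zone of growth inhibition in mm.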

Assay [3] concerns Bacillus cereus. As to the kind of experiment: Bactericidal activity against Bacillus cereus MTCC 430 assessed as log reduction in bacterial count at 0.2 mg/mL up to 48 hrs by time-kill assay. An outline of the steps:
(§2)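 Time-kill by pour plate. Overnight 37 °C cultures in Mueller-Hinton broth were dosed at about 0.2 mg/mL and incubated at 37 °C for up to 72 h, with broth replenished every 24 h. Samples were taken over time, serially diluted, and pour-plated on MHA at 37 °C for 18–24 h. Colonies were counted as CFU/ml against untreated culture controls.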

For assay [4], the system named is Staphylococcus aureus. As to the kind of experiment: Antibacterial activity against Staphylococcus aureus MTCC 3160 assessed as zone of growth inhibition at 0.2 mg/ml after 18 to 24 hrs by Kirby-Bauer agar diffusion method. The conditions noted are these: read-out: DIZ. An outline of the steps: as §1
The test system of assay [5] is Staphylococcus aureus. As to the kind of experiment: Bactericidal activity against Staphylococcus aureus MTCC 3160 assessed as time required to complete extermination of bacteria at 0.2 mg/mL by time-kill assay. An outline of the steps:
as §2

The subject of assay [6] is Vibrio cholerae. As to the kind of experiment: Antibacterial activity against Vibrio cholerae MTCC 3904 assessed as zone of growth inhibition at 0.2 mg/ml after 18 to 24 hrs by Kirby-Bauer agar diffusion method. The conditions noted are these: read-out: DIZ.
The test system of assay [7] is Escherichia coli. As to the kind of experiment: Antibacterial activity against Escherichia coli MTCC 1610 assessed as zone of growth inhibition at 0.2 mg/ml after 18 to 24 hrs by Kirby-Bauer agar diffusion method. The conditions noted are these: read-out: DIZ. The essentials:
as §1

Assay [8] has as its system Vibrio cholerae. As to the kind of experiment: Bactericidal activity against Vibrio cholerae MTCC 3904 assessed as time required to complete extermination of bacteria at 0.2 mg/mL by time-kill assay.
Assay [9] concerns Bacillus cereus. As to the kind of experiment: Bactericidal activity against Bacillus cereus MTCC 430 assessed as time required to complete extermination of bacteria at 0.2 mg/mL by time-kill assay. The essentials:
as §2

For assay [10], the system named is Escherichia coli. As to the kind of experiment: Bactericidal activity against Escherichia coli MTCC 1610 assessed as time required to complete extermination of bacteria at 0.2 mg/mL by time-kill assay. The essentials: as §2
Assay [11] has as its system Shigella dysenteriae. As to the kind of experiment: Bactericidal activity against Shigella dysenteriae assessed as time required to complete extermination of bacteria at 0.2 mg/mL by time-kill assay.
The test system of assay [12] is Shigella dysenteriae. As to the kind of experiment: Bactericidal activity against Shigella dysenteriae assessed as time required to complete extermination of bacteria by time-kill assay.
In assay [13] the test system is Staphylococcus aureus. As to the kind of experiment: Bactericidal activity against Staphylococcus aureus MTCC 3160 assessed as time required to complete extermination of bacteria by time-kill assay. An outline of the steps: as §2
Assay [14] relates to Vibrio cholerae. As to the kind of experiment: Antibacterial activity against Vibrio cholerae MTCC 3904 assessed as zone of growth inhibition after 18 to 24 hrs by Kirby-Bauer agar diffusion method.
The subject of assay [15] is Bacillus cereus. As to the kind of experiment: Bactericidal activity against Bacillus cereus MTCC 430 assessed as time required to complete extermination of bacteria by time-kill assay. The essentials:
as §2

Assay [16] relates to Bacillus cereus. As to the kind of experiment: Antibacterial activity against Bacillus cereus MTCC 430 assessed as zone of growth inhibition after 18 to 24 hrs by Kirby-Bauer agar diffusion method. An outline of the steps: as §1
The test system of assay [17] is Shigella dysenteriae. As to the kind of experiment: Antibacterial activity against Shigella dysenteriae assessed as zone of growth inhibition at after 18 to 24 hrs by Kirby-Bauer agar diffusion method.
The subject of assay [18] is Vibrio cholerae. As to the kind of experiment: Bactericidal activity against Vibrio cholerae MTCC 3904 assessed as time required to complete extermination of bacteria by time-kill assay.

The structures appear in SMILES notation.

As for `CC(C)c1ccc(-c2nc3ccccc3s2)cc1`, the figures for the zone of inhibition at 200 µg/mL in assay [1], in [2] and in [4] were 15 mm, 20 mm and 13 mm, respectively. Besides, in [3], the “log reduction in bacterial count” value was found to be 3. In addition, the Time in [5] is <48 h.
Regarding `c1coc(Cn2c(-c3ccco3)nc3ccccc32)c1`, the zone of inhibition at 200 µg/mL stood at 12 mm in [1], 10 mm in assay [4] and 13 mm in assay [6]. The Time in assay [5] is <48 h.
Turning to `CCOc1cc(Cn2c(-c3ccc(O)c(OCC)c3)nc3ccccc32)ccc1O`, the zone of inhibition at 200 µg/mL in assay [4] is 23 mm; in assay [7], 14 mm. The Time in assay [5] was <24 h.
For `Oc1ccc(Cn2c(-c3ccc(O)cc3)nc3ccccc32)cc1`, in assay [1], the zone of inhibition at 200 µg/mL amounted to 11 mm.
Take `COc1cc(-c2nc3ccccc3s2)cc(OC)c1OC`: the zone of inhibition at 200 µg/mL in assay [1] is 23 mm.
As for `CCOc1ccc(-c2nc3ccccc3s2)cc1`, the zone of inhibition at 200 µg/mL in [1] amounted to 16 mm; in assay [2], 22 mm; in assay [4], 16 mm; in assay [6] it was 15 mm; in [7] it was 12 mm. Besides, in assay [3], the “log reduction in bacterial count” value is on record as 3. The Time in assay [5] is <48 h.
`c1ccc(Cn2c(-c3ccccc3)nc3ccccc32)cc1`: the Time in assay [8] is <24 h. Further, the zone of inhibition at 200 µg/mL in [1] turned out to be 23 mm; in assay [2], 22 mm; in assay [4] it was 10 mm; in [6], 33 mm; in assay [7], 19 mm. Moreover, the “log reduction in bacterial count” value in assay [3] is 3.
In the case of `Cc1ccc(Cn2c(-c3ccc(C)cc3)nc3ccccc32)cc1`, the zone of inhibition at 200 µg/mL is 13 mm in assay [1], 12 mm in assay [4] and 18 mm in [6].
For `CN(C)c1ccc(Cn2c(-c3ccc(N(C)C)cc3)nc3ccccc32)cc1` the same measures were 16 mm, 11 mm and 17 mm.
For `CC(C)(C)c1ccc(Cn2c(-c3ccc(C(C)(C)C)cc3)nc3ccccc32)cc1`, the zone of inhibition at 200 µg/mL turned out to be 13 mm in assay [1], 12 mm in assay [2], 21 mm in assay [6] and 17 mm in assay [7].
As to `Oc1ccc(Br)cc1Cn1c(-c2cc(Br)ccc2O)nc2ccccc21`, the Time in [9] is <24 h. Moreover, the figures for the zone of inhibition at 200 µg/mL in assay [2] and in [7] were 33 mm and 17 mm, respectively.
As to `Fc1ccc(Cn2c(-c3ccc(F)cc3)nc3ccccc32)cc1`, the results for the zone of inhibition at 200 µg/mL in assay [2] and in assay [4] were 18 mm and 10 mm, respectively.
For the compound `FC(F)(F)Oc1ccc(Cn2c(-c3ccc(OC(F)(F)F)cc3)nc3ccccc32)cc1`, the results for the Time in [8] and in assay [5] were <24 h and <48 h, respectively. The zone of inhibition at 200 µg/mL in [1] was 11 mm; in assay [4], 10 mm; in [6], 23 mm.
Take `Clc1ccc(Cn2c(-c3ccc(Cl)c(Cl)c3)nc3ccccc32)cc1Cl`: the zone of inhibition at 200 µg/mL in assay [1] was 11 mm.
Take `C(=C/c1nc2ccccc2n1C/C=C/c1ccccc1)/c1ccccc1`: the zone of inhibition at 200 µg/mL in assay [2] was 14 mm; in [6] it was 11 mm.
Turning to `CCCCCCCn1c(CCCCCC)nc2ccccc21`, the zone of inhibition at 200 µg/mL in assay [1] came out at 21 mm; in [2], 15 mm; in assay [4], 12 mm; in assay [6] it was 16 mm.
As for `O=[N+]([O-])c1cccc(Cn2c(-c3cccc([N+](=O)[O-])c3)nc3ccccc32)c1`, the zone of inhibition at 200 µg/mL was 10 mm in assay [4] and 13 mm in assay [6].
Turning to `FC(F)(F)c1ccc(Cn2c(-c3ccc(C(F)(F)F)cc3)nc3ccccc32)cc1`, the zone of inhibition at 200 µg/mL in assay [1] turned out to be 19 mm; in assay [4], 22 mm; in assay [6], 13 mm; in assay [7] it was 22 mm. In addition, the Time in assay [10] was <48 h.
Consider `Brc1ccc(Cn2c(-c3ccc(Br)cc3)nc3ccccc32)cc1`, for which the zone of inhibition at 200 µg/mL in assay [1] was determined as 13 mm; in [2], 15 mm; in assay [6] it was 16 mm.
As to `CCc1ccccc1-c1nc2ccccc2s1`, the zone of inhibition at 200 µg/mL amounted to 35 mm in assay [1]; 21 mm in [2]; 13 mm in assay [4]; 16 mm in assay [6]; 11 mm in assay [7]. Also, the Time in assay [11] turned out to be 72 h. In assay [3], the “log reduction in bacterial count” value is reported as 3.
As for `CCOc1ccc(-c2nc3ccccc3s2)cc1OC`, the zone of inhibition at 200 µg/mL was 15 mm in assay [1], 12 mm in [4] and 16 mm in assay [6].
As for `COc1ccc(Br)cc1-c1nc2ccccc2s1`, the results for the zone of inhibition at 200 µg/mL in assay [2], in [4] and in assay [6] were 21 mm, 12 mm and 17 mm, respectively.
`O=[N+]([O-])c1ccc(-c2nc3ccccc3s2)cc1`: the zone of inhibition at 200 µg/mL was 13 mm in [1] and 14 mm in assay [2].
As to `Oc1ccc(-c2nc3ccccc3s2)cc1`, the Time in assay [9] is <24 h. Besides, the zone of inhibition at 200 µg/mL turned out to be 19 mm in assay [2] and 18 mm in [6].
On to `O=C(O)c1cn(C2CC2)c2cc(N3CCNCC3)c(F)cc2c1=O` [CIPROFLOXACIN], for which the Time in assay [12] was <72 h; in [13] it was 48 h; in [15] it was 48 h; in assay [18] it was 48 h. For the same compound, the “diameter of the inhibition zone (DIZ)” value in assay [14] came to 24 mm; in assay [16] it was 14 mm; in assay [17], 14 mm.
